Bioassay records from PubChem.
EWS-Fli inh: EWS/Fli-driven NR0B1 reporter inhibitors, primary screen, A673 cells, NR0B1 luciferase, luminescence, MLPCN library; viability-normalised; inhibition, % at 12.6 µM; 350,000 tested, 0.67% active; AID 651661, 2012;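 active = mean inhibition of at least 50% after viability correction, with every replicate also passing that limit; inconclusive = mean reaches 50% but only one of two replicates passes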;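 note: firefly luciferase signal divided by Alamar Blue viability fluorescence both relative to DMSO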
PAX8 reporter: inhibitors of PAX8-driven TPO luciferase reporter, primary screen, RMG-I cells, single concentration; AID 652154, 2013; SteadyGlo, 24 h; inhibition, % at 12.6 µM; 360,000 tested, 1.2% active;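 active = mean replicate inhibition at least 60% with every replicate also reaching 60%; inconclusive = only one of the two criteria is met; inactive = mean below 60% and not all replicates reaching 60%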;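 note: luciferase light reporting Pax8 driven TPO promoter activity; plate controls were median of neutral control wells for no effect and mitoxantrone controls for full effect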
LMP1 NFkB inh: EBV LMP1-driven NF-kappaB luciferase reporter inhibitors, primary screen, cell-based, luminescence, single point | LMP1-induced NF-kappaB luciferase reporter cells | inhibition, % at 12.5 µM | 350,000 tested, 0.69% active; in the data active = inhibition above about 41%; inconclusive = no clear call, values can overlap the other calls;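 note: 0% = neutral control wells and 100% = reference inhibitor control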
aSyn UTR inh: MLPCN primary screen, SNCA 5' untranslated region. alpha-synuclein 5'UTR reporter, inhibitor activity. inhibition, % (tested at 7.5 µM). 300,000 tested, 0.82% active. AID 1813, 2009; in the data active = inhibition above about 60%; inconclusive = no clear call, values can overlap the other calls;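 note: H4 neuroglioblastoma cells stably carrying SNCA 5'UTR luciferase fusion; 0% = DMSO wells and 100% = positive control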
Shn3 inh set2: reduction of Shn3 3'UTR firefly luciferase signal, primary screen, Schnurri-3 inhibitor project, cell-based, Clone20 osteoblasts, set 2; Clone20 osteoblast Shn3 3'UTR firefly luciferase, 24 h; inhibition, % at 12.5 µM; 360,000 tested, 0.52% active;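 active = mean inhibition of at least 75% with every replicate also reaching 75%; inconclusive = mean inhibition at least 75% but some replicate below; inactive = mean inhibition below 75%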;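 note: 0% = median of neutral control wells and 100% = pilot-screen positive control compound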
FN deposit inh: inhibitors of fibronectin matrix deposition, primary screen, AH1F cells, Alexa488-fibronectin fluorescence, plate reader; AH1F fibroblasts, overnight; inhibition, % at 12.6 µM; 350,000 tested, 0.086% active;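 active = mean inhibition across replicates of 30% or more, regardless of how many single replicates reach that level; inconclusive = mean under 30% yet at least half of replicates reach 30%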;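 note: positive control wells lacked labelled fibronectin entirely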
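Test system: AH1F fibroblast monolayer depositing Alexa488-labelled fibronectin into matrix. Input: 10000 cells per well. Technique: fluorescence, ex 485 nm, em 525 nm. Buffer or medium: DMEM plus 2% serum, read in PBS. Timing: 1 h cell adhesion before compound, then overnight fibronectin incubation. Compound: single dose, pinned. Read-out basis: inhibition from reduced deposited-fibronectin fluorescence.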
* hit, by the source's call; ? = inconclusive; · = not tested or not shown; ! = a repeat was not active. Shown are actives, neighbours in structure and some others; about 2.1% of the full set was active somewhere.

SMILES	EWS-Fli inh	PAX8 reporter	LMP1 NFkB inh	aSyn UTR inh	Shn3 inh set2	FN deposit inh
CCN1/C(=C/c2ccc3cc(C)ccc3[n+]2CC)Sc2cc(C)ccc21	59*	89*	15	·	?	-61
C[C@@H]1CN([C@@H](C)CO)C(=O)c2ccccc2-c2ccccc2CO[C@@H]1CN(C)Cc1ccc2c(c1)OCCN2C	14	90*	·	·	·	-3
Cc1nn(C)c(C)c1/C=C(/C(=O)C(C)(C)C)n1cncn1	22	58	-3	89*	-11	11
CCCCCCCCN1C(=O)[C@@H](CC(=O)N2CCC(c3ccccc3)CC2)C[C@@]2(C(=O)OC)C1=C[C@H](C(C)(C)C)O[C@@H]2C	10	-22	·	·	·	24
O=C(C[C@H]1C=C[C@@H](NC(=O)CC2CC2)[C@@H](CO)O1)NCC(F)(F)F	·	·	·	·	·	11
Cc1cc(/C=N/Nc2nc(N)ncc2[N+](=O)[O-])c(C)n1-c1ccccc1F	·	·	·	73*	·	·
O=C1c2cccc(NCCNCCO)c2C(=O)c2cccc(NCCNCCO)c21	59*	10	10	·	-29	3
CC(C)CC#Cc1ccc2c(c1)O[C@@H](CN(C)Cc1ccccn1)[C@H](C)CN([C@@H](C)CO)S2(=O)=O	19	50	·	·	·	6
COc1ccc(CN2C[C@@H](O)COC[C@@H]3O[C@H](CC(=O)NCCN4CCCC4)CC[C@H]32)cc1	-5	2	·	·	·	-9
CCOC(=O)Nc1nc(-c2ccccc2)c(C(=O)c2ccc(Cl)cc2)s1	·	·	9	114*	18	·
O=S(=O)(N[C@@H]1CC[C@H](CCn2cc(-c3cccc(F)c3)nn2)O[C@@H]1CO)c1ccc(F)cc1	0	·	·	·	·	-1
Cc1ccccc1-n1c(SCC(=O)c2c(N)n(C)c(=O)n(C)c2=O)nnc1-c1cccnc1	-7	18	-1	-3	11	-2
COCCCNc1nc(N)c([N+](=O)[O-])c(NC2CCCCC2)n1	-35	0	-24	90*	8	6
Cn1c(=O)[nH]c2cc3ccccc3cc21	·	-17	14	62*	4	3
Oc1ccc(C=NNC(=S)Nc2ccccc2)nc1	0	21	51*	·	77	11
[2H]C(CCOS(N)(=O)=O)c1ccc(C(C)(C)C)cc1 (stereo unspecified)	-5	19	11	80*	1	-7
O=C(Nc1cccc(F)c1)N1CCCCN2[C@@H](CO)[C@@H](c3ccc(C#Cc4ccccc4)cc3)[C@@H]2C1	76*	116*	·	·	·	·
Cc1cc(O)c(C)c(O)c1/C=N/NC(=O)c1cccnc1	-10	44	-1	69*	30	-2
COc1cc(NC(=S)N2CCN(CCO)CC2)cc(OC)c1	4	11	69*	17	-3	-6
CSc1ccc(COC(=O)c2cc([N+](=O)[O-])ccc2N2CCOCC2)cc1	55*	96*	10	67*	36	-29
C[C@@]12C(=O)N(Cc3ccccc3)CC(=O)N1[C@H](/C=C/c1ccccc1)[C@@H]1C(=O)N(c3ccccc3)C(=O)[C@@H]12	-5	0	82*	19	·	2
Clc1ccc(CSc2nnc(-c3ccc4c(c3)OCO4)o2)cc1	·	·	-7	-4	-15	·
Nc1cc(=O)[nH]c(SCc2ccc(Cl)cc2)n1	·	·	10	7	15	·
CCc1cc2c(nc1CC)CCCN2S(=O)(=O)c1ccc(OC)cc1	72*	21	·	·	·	-6
CCOC(=O)/C(=C\c1ccccc1)C(=O)c1cc(C(C)=O)c(Nc2ccccc2)s1	·	·	53*	-29	98*	·
SMILES	EWS-Fli inh	PAX8 reporter	LMP1 NFkB inh	aSyn UTR inh	Shn3 inh set2	FN deposit inh
c1ccc(CN2CCC(Nc3nc(-c4ccccc4)nc4ccccc34)CC2)cc1	·	·	-48	72*	33	·
CC1CCCCN1c1cc(C#N)c(C#N)cc1[N+](=O)[O-] (stereo unspecified)	·	·	1	17	4	·
Cc1ccc(S(=O)(=O)Nc2ccc3c(c2)C(=O)N([C@H](C)CO)C[C@@H](C)[C@H](CN(C)Cc2ccc(Cl)c(Cl)c2)OCCCC[C@H](C)O3)cc1	29	96*	·	·	·	-29
C[C@H](CO)N1C[C@H](C)[C@H](CN(C)S(=O)(=O)c2ccc(Cl)cc2)Oc2ccc(NS(=O)(=O)c3ccc(Cl)cc3)cc2CC1=O	-6	8	·	·	·	·
C[C@@H]1CN([C@H](C)CO)C(=O)c2cc(NC(=O)Cn3cnnn3)ccc2O[C@H]1CN(C)S(=O)(=O)c1cccs1	-7	·	·	·	·	6
CSc1nc(N(C)NC(=O)c2ccc(F)cc2)c2ccccc2n1	·	·	14	77*	7	·
Nc1ccc(N=Nc2ccccc2)c2cccnc12	7	-59	-12	-57	-32	4
CCOc1ccccc1OCCCC(=O)N1CCN(S(=O)(=O)c2ccc(Cl)cc2)CC1	0	1	70*	·	-6	-2
O=C(C[C@@H]1C[C@@H]2c3cc(NC(=O)NC4CCCC4)ccc3O[C@@H]2[C@H](CO)O1)NCc1cccnc1	-12	-20	·	·	·	2
C=CCCN(CC#C[C@H]1Oc2ccccc2S(=O)(=O)N2CCC[C@@H]12)S(=O)(=O)c1ccc(C)cc1	9	9	·	·	·	·
O=c1c(Cl)c(N2CCCCC2)cnn1-c1nc2ccccc2[nH]1	·	·	78*	93*	44	11
O=C1/C(=N\S(=O)(=O)c2cccs2)C([n+]2ccccc2)=C([O-])c2ccccc21	-10	78*	27	50	-13	-1
COc1ccc(S(=O)(=O)N2CCN(CC(=O)Nc3cccc(OC)c3)CC2)cc1	·	-7	56*	-37	-3	-12
N#C[C@@H]1[C@H](c2ccc(C3=CCCC3)cc2)[C@@H](CO)N1C(=O)C1CC1	2	-23	·	·	·	-3
CC(C)n1cnc2c(Nc3ccc(F)c(Cl)c3)nc(NCCO)nc21	-30	20	0	3	-12	4
Cc1c(CCCl)c(Cl)n2c(nc3ccccc32)c1C#N	46	87*	66*	·	99*	·
N#CC1=C(N)Oc2ccc3ccc(O)cc3c2C1c1cccnc1 (stereo unspecified)	8	·	16	13	10	·
O=C(NNc1ccccc1)C(=O)NNS(=O)(=O)c1ccc(CCCl)cc1	2	-20	-20	8	86*	-3
Cc1ccc2c(c1)S/C(=C/c1ccc[n+](C)c1)N2CCO	20	49	1	-7	-14	18
C[C@@H]1CCCCO[C@H](CN(C)C(=O)Nc2ccc(C(F)(F)F)cc2)[C@H](C)CN([C@@H](C)CO)C(=O)c2cc(NS(=O)(=O)c3cccs3)ccc2O1	11	32	·	·	·	·
Cc1ccc(S(=O)(=O)c2ncccc2[N+](=O)[O-])cc1	23	109*	29	-39	96*	-1
